# TNF death inh: inhibitors of TNF-alpha induced necroptosis in Jurkat FADD-/- cells; Jurkat FADD-/- TNF necroptosis rescue, ATP luminescence, 24 h; 0 = TNF only, 100 = no-TNF cells; activation (protection from cell death), % at 10 µM; hit rate 0.068% among 220,000;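 active = activation, meaning protection from cell death, of at least 50% relative to plate controls; inactive = activation below 50%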;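 note: necroptosis triggered by 40 ng/mL TNF-alpha added together with compound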
# Arbovirus anti: arbovirus infection inhibition; inhibition, % at 10 µM; arbovirus infection cell-based antiviral screen; AID 1251; hit rate 0.37% among 200,000; in the data active = inhibition above about 30%
# Hep lipid drop: hepatic lipid droplet formation modulation; AML12 mouse hepatocytes, oleate lipid droplets, BODIPY imaging; hit rate 0.4% among 240,000; AID 1656; inhibition, % at 6.5 µM;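 active = lipid droplet intensity inhibited by at least 50%, with more than 500 cells counted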
#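 Test system: AML12 hepatocytes (mouse); reagent: oleate loading, 100 µM; dosing: one dose, 6.5 µM compound; incubation: overnight exposure; signal: fluorescence imaging, 20x objective, two fields per well; read-out basis: % inhibition of corrected integrated BODIPY droplet signal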
# Pf gamet viab: inhibitors of late stage P. falciparum gametocyte viability; P. falciparum stage V gametocytes, ATP luminescence, 24 h; inhibition, % at 10.9 µM; hit rate 0.065% among 150,000; AID 743093;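 active = inhibition above the mean plus 3 SD of compounds within the control limits, set per campaign, cut at about 38% in these data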
# L929 necroptosis: L929 zVAD cell death inhibition. L929 zVAD necroptosis rescue, ATP luminescence, 24 h; with zVAD 60 µM. viability rescue, % at 10 µM. AID 1377. hit rate 0.38% among 220,000;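 active = activation, scaled between plate controls, above about 75%, limit read from the data; inactive = activation under that limit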
# A number is an active result; – = inactive; · = no result shown. Most compounds without a hit are left out; they make up all but 0.91% or so of the library.
SMILES,TNF death inh,Arbovirus anti,Hep lipid drop,Pf gamet viab,L929 necroptosis
COc1ccc(OCC(=O)Nc2ccc(NC(=O)c3cccs3)cc2)cc1,·,·,–,·,·
COc1ccccc1/C=C/C(=C1/C(=O)N(c2ccccc2)N=C1C)c1ccc(C)cc1,–,–,52.6,·,–
COC(=O)/C(=N/Nc1ccccc1C)Sc1nnc(C(O)c2ccccc2)n1-c1ccccc1 (configuration not stated),–,–,–,–,–
O=C(Nc1ccccn1)c1ccc(C(=O)Nc2ccccn2)cc1,·,·,–,·,·
COc1ccc(-c2nc3c(c4nnc(SC(C)C(=O)Nc5ccccc5)n24)COC(C)(C)C3)cc1 (configuration not stated),–,–,66,–,–
CC(=O)c1sc(NC(=O)c2cc(-c3ccccc3)nn2-c2ccccc2)nc1C,–,–,–,–,–
CC(NC(=O)C(=O)NCCc1c[nH]c2ccccc12)c1ccccc1 (configuration not stated),·,·,–,·,·
O=C(c1coc(=O)c(Br)c1)N1CCCc2ccccc21,–,32,·,·,–
O=C(c1ccc(COc2ccccc2Cl)o1)N1CCN(c2ccccc2)CC1,–,–,·,·,–
C(=N\Nc1ccc2ccccc2n1)/c1ccc2c(c1)OCCO2,–,–,–,–,–
Cc1ccc(-n2nc3c(=O)n(CC(=O)NCc4ccccc4)nc(C)c3c2C)cc1,·,·,–,·,·
O=C(O)c1cc(N/N=C2/CC(c3ccccc3)Oc3ccccc32)ccc1Cl (configuration not stated),–,32.0,–,·,–
O=C(Nc1nc(-c2ccco2)cs1)c1ccccc1,–,62.3,·,–,–
Clc1cccc(Cl)c1Cn1ccc(C2CC2)n1,97,–,·,–,–
Cc1ccc(F)cc1NC(=O)Nc1cc(C(C)(C)C)nn1C,–,·,–,–,–
CCCN1CCN(CCCNC(=O)c2cc3c(=O)n(C)c4ccccc4c3n2C)CC1,–,–,·,·,–
Cc1ccc(C)c(NC(=O)c2cnn3ccccc23)c1,–,–,·,·,84.6
CC(C)c1ccc(Nc2nc(NCc3ccco3)nc(N3CCOCC3)n2)cc1,–,–,·,–,86.5
CC(=O)/C(=N/Nc1cccc(Cl)c1)Sc1nnc(C(O)c2ccccc2)n1-c1ccccc1 (configuration not stated),–,47.2,–,–,–
Cc1cc(C)c(NC(=O)NC(=O)C(Cl)(Cl)Cl)c(C)c1,–,–,–,–,–
Cn1cc([N+](=O)[O-])c(C(=O)NCc2cc3cc(Cl)ccc3[nH]2)n1,–,34.9,–,·,·
CS(=O)(=O)c1ccc2nc(NC(=O)Nc3cccc(Cl)c3)sc2c1,–,–,·,·,83.5
CCCc1ccc(C(=O)NNc2cccc(C)c2)cc1,–,·,·,–,–
CC1(C)CC[C@]2(CO)CC[C@]3(C)C(=CCC4[C@@]5(C)CC[C@H](O)[C@@](C)(CO)C5CC[C@]43C)[C@@H]2C1 (some centres not stated),·,·,·,–,·
COc1ccc(CN=Cc2c(O)[nH]c3ccccc23)cc1,–,–,–,·,–
SMILES,TNF death inh,Arbovirus anti,Hep lipid drop,Pf gamet viab,L929 necroptosis
COc1ccc(-c2cc(-c3ccc(Cl)cc3)n[nH]2)c(O)c1,·,·,–,·,·
CCOc1ccc(-c2cc3nc(C4CCN(C(=O)OC(C)(C)C)CC4)c(C(=O)O)cn3n2)cc1,–,49.5,·,–,–
COC(=O)c1c(SCc2cccc3ccccc23)nc(=O)[nH]c1C,–,·,–,–,–
CCCCCCCCCCCC(=O)NC(C(=O)O)C(O)c1ccccc1 (configuration not stated),–,31.6,–,–,–
Cc1ccc(CN2CCN(c3ncccn3)CC2)o1,–,–,–,–,–
CCn1c(COc2cccc3ccccc23)nnc1SCC(=O)OC1CCCCC1,–,33.8,–,–,–
COc1ccc2[nH]c3c(c2c1)CCN1C(=O)N([C@@H](C)C(=O)NC2CCN(Cc4ccccc4)CC2)C(=O)[C@]31C,·,·,–,·,·
CC(=O)Nc1ccc(C(=O)Nc2nc(-c3ccccn3)cs2)cc1,–,34.5,–,–,–
CSC1=NSC2=NC(=O)/C(=C\c3cccs3)C(=N)N12,–,40.9,·,–,–
CC(OC(=O)C1=COCCO1)C(=O)Nc1cc(S(=O)(=O)N2CCCCC2)ccc1Cl (configuration not stated),–,–,–,–,–
Cc1ccc(NC(=S)/C(=C(\[O-])c2ccc(F)cc2)[n+]2ccccc2)cc1,–,–,–,38.9,–
Cc1ccc(OC(C)C(=O)Nc2ccccc2C(=O)N2CCN(C)CC2)cc1 (configuration not stated),·,·,–,·,·
O=C(Nc1nnc(SCc2ccccc2Cl)s1)C1COc2ccccc2O1 (configuration not stated),–,41.2,–,·,–
